According to ChEMBL document CHEMBL3739412, “Addressing cytotoxicity of 1,4-biphenyl amide derivatives: Discovery of new potent and selective 17β-hydroxysteroid dehydrogenase type 2 inhibitors” (Bioorg Med Chem Lett, 2016):
pIC50: −log10 of the molar value. The source made the active and inactive calls. The rule behind the calls is not given here.

Key:
[1] = biological target: T1, 17-beta-hydroxysteroid dehydrogenase type 2 (Homo sapiens) (UniProt P37059); test: Inhibition of 17beta-HSD2 in human placental microsomal fraction using E2/NAD+ as substrate/cofactor at 1 uM after 20 mins by HPLC analysis; conditions: Placenta
T1 sequence (whole entry): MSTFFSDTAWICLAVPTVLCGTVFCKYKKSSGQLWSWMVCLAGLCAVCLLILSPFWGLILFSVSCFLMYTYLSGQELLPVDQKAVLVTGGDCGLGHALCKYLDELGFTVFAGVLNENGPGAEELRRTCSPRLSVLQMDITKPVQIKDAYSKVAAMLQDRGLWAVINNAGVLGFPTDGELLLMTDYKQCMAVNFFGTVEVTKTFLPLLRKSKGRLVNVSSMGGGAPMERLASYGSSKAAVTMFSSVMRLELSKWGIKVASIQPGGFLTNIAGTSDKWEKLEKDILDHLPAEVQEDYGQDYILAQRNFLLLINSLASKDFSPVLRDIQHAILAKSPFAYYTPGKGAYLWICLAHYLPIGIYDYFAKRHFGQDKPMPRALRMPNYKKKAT
Outline: (§1)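 Enzyme source is human placenta, microsomal fraction. Substrate is estradiol (E2) at 500 nM, with NAD+ as cofactor. Values are the mean of at least two determinations, with standard deviation below 20%.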

[2] = biological target: T2, 17-beta-hydroxysteroid dehydrogenase type 1 (Homo sapiens) (UniProt P14061); test: Inhibition of 17beta-HSD1 in human placental cytosolic fraction using E1/NADH as substrate/cofactor at 1 uM after 10 mins by HPLC analysis
T2 sequence (whole entry): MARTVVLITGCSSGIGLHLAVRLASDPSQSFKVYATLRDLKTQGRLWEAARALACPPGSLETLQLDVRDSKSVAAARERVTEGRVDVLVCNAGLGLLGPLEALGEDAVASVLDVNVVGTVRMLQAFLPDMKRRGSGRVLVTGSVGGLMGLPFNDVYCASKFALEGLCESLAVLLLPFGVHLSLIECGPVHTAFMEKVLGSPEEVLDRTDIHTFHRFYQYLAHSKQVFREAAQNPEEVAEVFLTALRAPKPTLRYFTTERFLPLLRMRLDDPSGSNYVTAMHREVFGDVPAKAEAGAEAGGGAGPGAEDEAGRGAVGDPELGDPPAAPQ
Outline: (§2)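 Enzyme source is human placenta, cytosolic fraction. Substrate is estrone (E1) at 500 nM, with NADH as cofactor. Values are the mean of at least two determinations, with standard deviation below 20%.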

[3] = species on record: Homo sapiens; test: Selectivity ratio of IC50 for 17beta-HSD1 in human placental cytosolic fraction to IC50 for 17beta-HSD2 in human placental microsomal fraction
[4] = Half life in human liver S9 fraction at 1 uM after 5 to 60 mins by LC-MS/MS analysis; type: ADME, subcellular
[5] = Cytotoxicity against HEK293 cells assessed as cell viability after 66 hrs by MTT assay; type: cell-based; conditions: human, read-out: LD50
[6] = Cytotoxicity against HEK293 cells assessed as cell viability at 6.25 uM after 66 hrs by MTT assay; type: cell-based; conditions: human, read-out: Activity
[7] = biological target: T3, 17-beta-hydroxysteroid dehydrogenase type 1 (Homo sapiens, UniProt P14061); test: Inhibition of 17beta-HSD1 in human placental cytosolic fraction using E1/NADH as substrate/cofactor after 10 mins by HPLC analysis; conditions: for pIC50: read-out: IC50; outline: as §2
T3 sequence (P14061 whole entry): T2 sequence (whole entry)

[8] = biological target: T4, 17-beta-hydroxysteroid dehydrogenase type 2 (Homo sapiens, UniProt P37059); test: Inhibition of 17beta-HSD2 in human placental microsomal fraction using E2/NAD+ as substrate/cofactor after 20 mins by HPLC analysis; set-up: species or system Placenta; outline: as §1
T4 sequence (P37059 whole entry): T1 sequence (whole entry)

| Structure (SMILES) | inhibition [1] | inhibition [2] | also measured |
| --- | --- | --- | --- |
| Cc1cccc(N2CCN(S(=O)(=O)c3cccc(O)c3)CC2)c1 | 27% | inactive |  |
| COc1cccc(C(=O)N2CCN(c3cccc(C)c3)CC2)c1 | inactive | inactive |  |
| COc1cccc(C(=O)N2CCN(c3cccc(OC)c3)CC2)c1 | inactive | inactive |  |
| O=S(=O)(c1cccc(O)c1)N1CCN(c2cccc(O)c2)CC1 | 25% | inactive |  |
| COc1cccc(N(C)C(=O)c2ccc(-c3ccc(C)c(C)c3)cc2)c1 | 75% |  | Ratio IC50 [3]: 44; half-life at 1 µM [4]: 1.78 h; CC50 at 66 h [5]: < 6.25 µM; viability at 66 h, 6.25 µM [6]: 34% |
| COc1cccc(N(C)C(=O)c2ccc(Oc3ccc([N+](=O)[O-])cc3)cc2)c1 | 43% | inactive | IC50 [7]: Not Active |
| COc1cccc(N(C)C(=O)C2CCC(c3ccc(Cl)cc3)CC2)c1 (stereo unspecified) |  |  | pIC50 [8]: 6.54; pIC50 [7]: 4.22; Ratio IC50 [3]: 209; CC50 at 66 h [5]: > 12.5 µM |
| Cc1cccc(N(C)C(=O)c2ccc(Oc3ccccc3C)cc2)c1 | 55% | inactive | IC50 [7]: Not Active |
| COc1cccc(N2CCN(S(=O)(=O)c3cccc(OC)c3)CC2)c1 | inactive | inactive |  |
| O=C(c1cccc(O)c1)N1CCN(c2ccccc2)CC1 | 27% | inactive |  |
| COc1cccc(S(=O)(=O)N2CCN(c3ccc(F)c(OC)c3)CC2)c1 | 15% | inactive |  |
| COc1cccc(N(C)C(=O)c2ccc(Oc3ccc(Cl)cc3)cc2)c1 | 51% | 13% |  |
| COc1cccc(S(=O)(=O)N2CCN(c3cccc(C)c3)CC2)c1 | 16% | inactive |  |
| COc1cccc(C(=O)N2CCN(c3ccccc3)CC2)c1 | 14% | inactive |  |
| Cc1ccc(Oc2ccc(C(=O)N(C)c3cccc(C)c3)cc2)cc1 |  |  | pIC50 [8]: 6.80; pIC50 [7]: 4.58; Ratio IC50 [3]: 168; CC50 at 66 h [5]: 25 µM |
| Cc1cccc(Oc2ccc(C(=O)N(C)c3cccc(C)c3)cc2)c1 |  |  | pIC50 [8]: 6.52; pIC50 [7]: 4.79; Ratio IC50 [3]: 54; CC50 at 66 h [5]: 25 µM |
| Cc1cccc(N(C)C(=O)c2ccc(Oc3ccccc3)cc2)c1 | 59% | inactive | IC50 [7]: Not Active |
| CN(C(=O)c1ccc(Oc2ccc(O)cc2)cc1)c1cccc(O)c1 | 43% | inactive | IC50 [7]: Not Active |
| COc1cccc(C(=O)N2CCN(c3ccc(C)cc3)CC2)c1 | 16% | inactive |  |
| Cc1cccc(N2CCN(C(=O)c3cccc(O)c3)CC2)c1 | 16% | inactive |  |
| Cc1ccc(N2CCN(C(=O)c3cccc(O)c3)CC2)cc1 | inactive | inactive |  |
| O=S(=O)(c1cccc(O)c1)N1CCN(c2ccc(F)c(O)c2)CC1 | 48% | inactive |  |
| COc1ccc(Oc2ccc(C(=O)N(C)c3cccc(OC)c3)cc2)cc1 |  |  | pIC50 [8]: 6.51; pIC50 [7]: 5.02; Ratio IC50 [3]: 31; CC50 at 66 h [5]: 25 µM |
